From ChEMBL document CHEMBL5104174, “Development of tumor-targeting aza-vesamicol derivatives with high affinity for sigma receptors for cancer theranostics” (RSC Med Chem, 2022)
Each block holds one compound with its values, some of them ahead of it.

Experiments:
[1] = molecular target: Sigma non-opioid intracellular receptor 1 (Rattus norvegicus, UniProt Q9R0C9); assay: Displacement of (+)-[3H]pentazocine from sigma-1 receptor in Sprague-Dawley rat cerebral membrane incubated for 90 mins by liquid scintillation counter analysis; format: cell membranes, Cerebrum
[2] = molecular target: T1, Sigma intracellular receptor 2 (Rattus norvegicus, UniProt Q5U3Y7); assay: Displacement of [3H]DTG from sigma-2 receptor in Sprague-Dawley rat liver membrane incubated for 90 mins in presence of by liquid scintillation counter analysis (+)-pentazocine by liquid scintillation counter analysis; format: cell membranes
T1 sequence (Q5U3Y7 whole entry): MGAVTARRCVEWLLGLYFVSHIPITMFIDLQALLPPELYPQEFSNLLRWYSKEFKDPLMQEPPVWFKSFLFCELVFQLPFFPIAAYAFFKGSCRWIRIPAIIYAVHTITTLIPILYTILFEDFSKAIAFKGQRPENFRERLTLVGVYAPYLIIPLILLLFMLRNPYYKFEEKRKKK

[3] = Drug uptake in tumor of Balb/c mouse xenografted with human DU-145 cells assessed as radioactivity at 37 kBq, iv and measured upto 24 hrs post-injection by gamma counter analysis; format: ADME, organism-based, Neoplasm; conditions: in vivo
In short: (§1)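 About 5 × 10⁶ DU-145 cells injected sc into the right dorsum of 4-week-old male BALB/c nude mice. Sacrificed at 1 and 24 h. Gamma counting, expressed as % injected dose, mean ± SD.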

[4] = Biodistribution in liver of Balb/c mouse xenografted with human DU-145 cells assessed as radioactivity at 37 kBq, iv and measured upto 24 hrs post-injection by gamma counter analysis; format: ADME, organism-based; conditions: in vivo; in short: as §1
[5] = Biodistribution in kidney of Balb/c mouse xenografted with human DU-145 cells assessed as radioactivity at 37 kBq, iv and measured upto 24 hrs post-injection by gamma counter analysis; format: ADME, organism-based; conditions: in vivo; in short: as §1
[6] = Biodistribution in lung of Balb/c mouse xenografted with human DU-145 cells assessed as radioactivity at 37 kBq, iv and measured upto 24 hrs post-injection by gamma counter analysis; format: ADME, organism-based; conditions: in vivo; in short: as §1
[7] = Drug uptake in tumor of Balb/c mouse xenografted with human DU-145 cells at 38 MBq, iv and measured after 24 hrs post-injection by SPECT/CT analysis; format: ADME, organism-based, Neoplasm; conditions: in vivo
In short: (§2)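 DU-145 sc xenografts in BALB/c nude mice. HPLC-purified 123I-tracer given iv, 50 MBq or 38 MBq per tracer. Small-animal SPECT/CT at 24 h postinjection, 0.8 mm voxels.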

[8] = Drug uptake in pancreas of Balb/c mouse xenografted with human DU-145 cells at 38 MBq, iv and measured after 24 hrs post-injection by SPECT/CT analysis; format: ADME, organism-based; conditions: in vivo; in short: as §2
[9] = Drug uptake in thyroid gland of Balb/c mouse xenografted with human DU-145 cells at 38 MBq, iv and measured after 24 hrs post-injection by SPECT/CT analysis; format: ADME, organism-based; conditions: in vivo; in short: as §2
[10] = Drug uptake in human DU-145 cells assessed as radioactivity at 3.7 kBq incubated for 15 to 120 mins; format: ADME, cell-based; conditions: time 15-120 min
In short: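 DU-145 cells grown in RPMI 1640 with 10% FBS, seeded and pre-incubated 24 h. Washed with ice-cold PBS, lysed in 1 M NaOH, counted and normalized to BCA protein. Mean ± SD.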

[11] = 1-Octanol/PBS partition coefficient, logP of the compound at pH 7.4 by shake flask method; format: physicochemical
In short: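 Radioiodinated tracer partitioned between 1-octanol and 0.1 M phosphate buffer pH 7.4 by shake-flask. Ratio of radioactivity in octanol to that in buffer, expressed as log P. Mean ± SD of four samples.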

[12] = Stability of the compound in pH 7.4 phosphate buffer assessed as parent compound remaining at 22 to 82 kBq incubated for 24 hrs by RP-HPLC analysis; format: physicochemical; conditions: dose 22-82 kBq, read-out: Stability
[13] = Metabolic stability in mouse plasma assessed parent compound remaining at 74 to 93 kBq incubated for 1 hrs by RP-HPLC analysis; format: ADME, cell-free; conditions: dose 74-93 kBq, read-out: Stability
In short: (§3)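 Ice-cold acetonitrile added, centrifuged 1700 g for 15 min at 4 °C, filtered 0.45 μm. Intact tracer measured by RP-HPLC; mean ± SD of three samples.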

[14] = Metabolic stability in mouse plasma assessed parent compound remaining at 74 to 93 kBq incubated for 24 hrs by RP-HPLC analysis; format: ADME, cell-free; conditions: dose 74-93 kBq, read-out: Stability; in short: as §3
[15] = Biodistribution in ddY mouse blood assessed as blood clearance by measuring radioactivity at 18 to 33 kBq, iv […] and measured upto 24 hrs post-injection by gamma counter analysis; format: ADME, organism-based; conditions: in vivo, dose 18-33 kBq
In short: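 Male ddY mice, 6 weeks old, 28–30 g. Sacrificed at 10, 30 min, 1, 4, 8 and 24 h postinjection. Tissue radioactivity counted in a gamma counter.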

[16] = Biodistribution in ddY mouse neck assessed as radioactivity at 18 to 33 kBq, […] by gamma counter analysis; format: ADME, organism-based; conditions: in vivo, iv, dose 18-33 kBq
[17] = Drug uptake in tumor of Balb/c mouse xenografted with human DU-145 cells assessed as radioactivity at 37 kBq, iv and measured after 1 hrs post-injection by gamma counter analysis; format: ADME, organism-based, Neoplasm; conditions: in vivo; in short: as §1
[18] = Drug uptake in tumor of Balb/c mouse xenografted with human DU-145 cells at 50 MBq, iv and measured after 24 hrs post-injection by SPECT/CT analysis; format: ADME, organism-based, Neoplasm; conditions: in vivo; in short: as §2
[19] = Drug uptake in pancreas of Balb/c mouse xenografted with human DU-145 cells at 50 MBq, iv and measured after 24 hrs post-injection by SPECT/CT analysis; format: ADME, organism-based; conditions: in vivo; in short: as §2
[20] = Drug uptake in thyroid gland of Balb/c mouse xenografted with human DU-145 cells at 50 MBq, iv and measured after 24 hrs post-injection by SPECT/CT analysis; format: ADME, organism-based; conditions: in vivo; in short: as §2

Sigma non-opioid intracellular receptor 1, sequence (Q9R0C9 whole entry): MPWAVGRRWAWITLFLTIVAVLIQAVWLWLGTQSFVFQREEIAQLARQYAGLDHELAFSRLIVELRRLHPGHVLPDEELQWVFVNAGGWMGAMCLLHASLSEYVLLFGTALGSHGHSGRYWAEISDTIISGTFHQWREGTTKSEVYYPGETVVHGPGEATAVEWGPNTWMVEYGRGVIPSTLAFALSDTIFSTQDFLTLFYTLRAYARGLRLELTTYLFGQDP

Ki [1]: 19.4 nM | Ki [2]: 32.5 nM
Structure (SMILES): O[C@H]1CCCC[C@@H]1N1CCN(CCCc2ccccc2Br)CC1 (relative stereo)

Ki [1]: 21.5 nM | Ki [2]: 371 nM
Structure (SMILES): O[C@H]1CCC[C@@H]1N1CCN(CCc2ccccc2Br)CC1 (relative stereo)

Ki [1]: 17.2 nM | Ki [2]: 25.1 nM
Structure (SMILES): O[C@H]1CCCC[C@@H]1N1CCN(CCc2cccc(Br)c2)CC1 (relative stereo)

Drug uptake [3]: Active | Drug uptake [4]: Active | Drug uptake [5]: Active | Drug uptake [6]: Active
Structure (SMILES): O[C@H]1CCCC[C@@H]1N1CCN(CCCc2ccc([125I])cc2)CC1 (relative stereo)

Ki [1]: 8.1 nM | Ki [2]: 12.6 nM
Structure (SMILES): O[C@H]1CCC[C@@H]1N1CCN(CCCc2ccc(Br)cc2)CC1 (relative stereo)

Ki [1]: 7.9 nM | Ki [2]: 73.6 nM
Structure (SMILES): O[C@H]1CCC[C@@H]1N1CCN(CCc2cccc(I)c2)CC1 (relative stereo)

Drug uptake [3]: Active | Drug uptake [4]: Active | Drug uptake [5]: Active | Drug uptake [6]: Active
Structure (SMILES): O[C@H]1CCCC[C@@H]1N1CCC(c2ccc([125I])cc2)CC1

Drug uptake [7]: Active | Drug uptake [8]: Active | Drug uptake [9]: Active
Structure (SMILES): O[C@H]1CCC[C@@H]1N1CCN(CCCc2cccc([123I])c2)CC1 (relative stereo)

Ki [1]: 7.7 nM | Ki [2]: 22.2 nM
Structure (SMILES): O[C@H]1CCCC[C@@H]1N1CCN(CCCc2cccc(Br)c2)CC1 (relative stereo)

Ki [1]: 9.9 nM | Ki [2]: 148 nM
Structure (SMILES): O[C@H]1CCC[C@@H]1N1CCN(CCc2ccc(Br)cc2)CC1 (relative stereo)

Ki [1]: 9.8 nM | Ki [2]: 44.5 nM
Structure (SMILES): O[C@H]1CCCC[C@@H]1N1CCN(CCc2ccc(Br)cc2)CC1 (relative stereo)

Drug uptake [10]: Active | logD [11]: 2.08 | remaining at 24 h [12]: 96.9% | remaining at 1 h [13]: 95.6% | remaining at 24 h [14]: 81.3% | Drug uptake [15]: Active | Drug uptake [16]: Active | Drug uptake [3]: Active | Drug uptake [17]: Active
Structure (SMILES): O[C@H]1CCC[C@@H]1N1CCN(CCc2cccc([125I])c2)CC1 (relative stereo)

Ki [1]: 4.8 nM | Ki [2]: 8.1 nM
Structure (SMILES): O[C@H]1CCC[C@@H]1N1CCN(CCCc2cccc(Br)c2)CC1 (relative stereo)

Drug uptake [18]: Active | Drug uptake [19]: Active | Drug uptake [20]: Active
Structure (SMILES): O[C@H]1CCC[C@@H]1N1CCN(CCc2cccc([123I])c2)CC1 (relative stereo)

Ki [1]: 14.6 nM | Ki [2]: 16.9 nM
Structure (SMILES): O[C@H]1CCC[C@@H]1N1CCN(CCCc2cccc(I)c2)CC1 (relative stereo)

Drug uptake [10]: Active | logD [11]: 2.5 | remaining at 24 h [12]: 96.3% | remaining at 1 h [13]: 96.5% | remaining at 24 h [14]: 94.8% | Drug uptake [15]: Active | Drug uptake [16]: Active | Drug uptake [3]: Active | Drug uptake [17]: Active
Structure (SMILES): O[C@H]1CCC[C@@H]1N1CCN(CCCc2cccc([125I])c2)CC1 (relative stereo)

Ki [1]: 12.4 nM | Ki [2]: 138 nM
Structure (SMILES): O[C@H]1CCC[C@@H]1N1CCN(CCc2cccc(Br)c2)CC1 (relative stereo)

Ki [1]: 37.1 nM | Ki [2]: 116 nM
Structure (SMILES): O[C@H]1CCC[C@@H]1N1CCN(CCCc2ccccc2Br)CC1 (relative stereo)

Ki [1]: 10.2 nM | Ki [2]: 41.8 nM
Structure (SMILES): O[C@H]1CCCC[C@@H]1N1CCN(CCc2ccccc2Br)CC1 (relative stereo)

Ki [1]: 4.4 nM | Ki [2]: 26 nM
Structure (SMILES): O[C@H]1CCCC[C@@H]1N1CCN(CCCc2ccc(Br)cc2)CC1 (relative stereo)
